Measurements from PMC11629119 (Pharmacology Research & Perspectives, 2024).
“And” between values parts separate entries of the source, which are not always exact repeats. Equal values may be shown once. “Also recorded” adds a separate entry of the source. Marks after values point to notes of the source that are not given here.

Tests used:
2D HepaRG = assay: Cell viability assay; format: cell-based; conditions: Homo sapiens
How it was run: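 HepaRG seeded at 2.25 × 10⁵ cells/cm² in 96-well plates 7 days before exposure; plates gas-permeable sealed. Ranges: glycol ethers 10–1000 mM, metabolites 1–25 mM, ethanol 1–600 mM. Highest-concentration solutions neutralised to pH 7.4 with NaOH, filter-sterilised. ATP by CellTiter-Glo luminescence at 48 h and 7 days, as % untreated control. EC50 calculated. N = 3–4 biological repeats, triplicates.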

3D HepaRG [1] = assay: Cell viability assay; format: cell-based, human; conditions: for higher toxicity of metabolite compared to its solvent (EC50, 3D HepaRG): 2‐MPA vs β‐PGME, 2‐MAA vs EGME; for EC50: Homo sapiens, HepaRG
How it was run: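 HepaRG spheroids formed from 3000 cells/well in U-bottom plates, 7 days pre-exposure. Dosing: half the medium replaced with twofold-concentrated compound; plates gas-permeable sealed. Ranges: glycol ethers 10–1000 mM, acid metabolites 1–25 mM, ethanol 1–600 mM; top solutions neutralised to pH 7.4, filtered. ATP by CellTiter-Glo luminescence at 48 h and 7 days, % of untreated control. EC50 calculated. N = 3–4 biological repeats, triplicates.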

[2] = Data derived from Pubchem ref PubChem (nih.gov); cited from earlier work
[3] = TK model parameter; ref Kerns et al. [54]; cited from earlier work
[4] = TK model parameter; ref Devanthéry et al. [20]; cited from earlier work
3D HepaRG [5] = assay: Albumin ELISA assay in 3D HepaRG supernatant; format: cell-based, human; conditions: 3D HepaRG exposed to 16 mM APAP for 48 h; untreated 78.4 ± 22.9 ng/mL
CYP2E1 = assay: Gene expression q‐RT‐PCR in HepaRG, CYP2E1; format: cell-based, human; conditions: 7‐day exposure
How it was run: (§1)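 HepaRG seeded at 2.25 × 10⁵ cells/cm² in 96-well plates for 7 days. RNA extracted with Qiazol/TRIzol plus glycogen. Reverse transcription with M-MLV and oligo dT. TaqMan probe qPCR program: 95°C 10 min, then 40 cycles of 95°C 15 s and 60°C 1 min.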

ADH1C = assay: Gene expression q‐RT‐PCR in HepaRG, ADH1C; format: cell-based, human; conditions: 7‐day exposure
How it was run: as §1

ALDH2 = assay: Gene expression q‐RT‐PCR in HepaRG, ALDH2; format: cell-based, human; conditions: 7‐day exposure
How it was run: as §1

human hepatocytes [6] = conditions: EGME, from reported Km and Vmax applying the scaling factors of this study
human hepatocytes [7] = conditions: EGME; cited from earlier work
[8] = used for β‐PGME to PG in TK model; ref Gargas et al. [55]; cited from earlier work
[9] = system: ADH / ALDH in human liver S9 fraction; assay: Inhibition of 2‐MPA formation in S9 incubations; format: biochemical; conditions: 5 mM β‐PGME, S9, NAD+ only, 45 min
How it was run: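 Human liver S9 (2 mg/mL) in 100 mM potassium phosphate pH 7.4, 3 mM MgCl₂. Substrate 5 mM, chosen below ADH saturation; NAD⁺ as sole cofactor. ADH inhibitor at 50 μM or ALDH inhibitor at 10 μM, final. 5 min preincubation; cofactor starts reaction; 45 min, 37°C, 300 rpm. Stopped with ice-cold acetonitrile. Acid metabolite by HPLC-MS/MS. N = 3, duplicates. One-way ANOVA/Dunnett versus control.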

[10] = plasma binding; measured data derived from literature ref 32; cited from earlier work
[11] = S9 fraction incubation, Michaelis–Menten kinetics β‐PGME to 2‐MPA; format: in vitro ADME, human; conditions: human, human liver S9 fraction, pH 7.4
How it was run: (§2)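 Human liver S9 (2 mg/mL), 100 mM phosphate pH 7.4, 3 mM MgCl₂, substrate 0.1–8 mM; 1 mM NAD⁺ plus 1 mM NADPH start the reaction after 5 min preincubation. 45 min, 37°C; cofactor-free controls; acetonitrile stop. Metabolite by HPLC-MS/MS. Km/Vmax by nonlinear Michaelis–Menten fit; CLint = Vmax/Km. Scaled via physiological factors; well-stirred model (QH 20.7 mL/min/kg, fu,inc by Hallifax–Houston). N = 3, duplicates.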

[12] = system: human liver subcellular fraction (S9); assay: as above; format: in vitro ADME
How it was run: as §2

[13] = S9 fraction incubation, solvent loss and metabolite formation; format: in vitro ADME, human; conditions: human, human liver S9 fraction; for microsomal CLint at 700 μM: pH 7.4, CLint, in vitro, S9, measured, 700 μM β‐PGME; for CLint scaled at 700 μM: pH 7.4, Predicted CL int, in vivo
How it was run: (§3)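 S9 2 mg/mL, 100 mM phosphate pH 7.4, 3 mM MgCl₂, 1 mM NAD⁺/NADPH; substrate 700 μM, 37°C. Aliquots at 1, 12, 23, 34, 45 min quenched with 2 volumes ice-cold acetonitrile; cofactor-free controls. Elimination or formation constant from slope of ln % parent remaining or ln metabolite versus time; CLint = k × volume / S9 protein. Scaled to CLh with well-stirred model. N = 3, duplicates.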

[14] = system: human liver subcellular fraction (S9); assay: as above; format: in vitro ADME; conditions: for In vitro predicted hepatic organ clearance (CL h), CLmetMPA: measured; for Predicted CL h: well‐stirred liver model
How it was run: as §3

[15] = Metabolite formation in the 3D HepaRG liver model; format: in vitro ADME, human; conditions: human, 3D HepaRG spheroids
How it was run: (§4)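 HepaRG spheroids (79 per well, 2772 cells each) formed 7 days in ultra-low-attachment micro-arrays. Substrate added as threefold concentrate to 5 mM final; 37°C, 5% CO₂, sealed. Supernatant sampled at 1, 15, 30, 45 min and 1, 6, 24 h, acetonitrile-quenched. Metabolite by HPLC-MS/MS. Formation constant from ln concentration versus time over 60 min; CLint per million cells. fu,inc by Kilford method (1.46 × 10⁶ cells/mL); well-stirred CLh. N = 3.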

3D HepaRG [16] = assay: Metabolite formation in the 3D HepaRG liver model; format: in vitro ADME, human; conditions: 3D HepaRG, metabolite formation
How it was run: as §4

[17] = cited from earlier work
[18] = β‐PGME → 2‐MPA, S9 2 mg/mL, 45 min

Structure (SMILES): COCC(=O)O [2‐MAA, 2‐Methoxyacetic acid, reference compound]
- EC50 (2D HepaRG; 48 h): 31 mM
- EC50 (2D HepaRG; 168 h): 16 mM
- higher toxicity of metabolite compared to its solvent (EC50, 3D HepaRG) (3D HepaRG [1]): ~50 fold
- EC50 (3D HepaRG [1]; 48 h): 11 mM
- EC50 (3D HepaRG [1]; 168 h): 9 mM
- logP [2]: −0.30

Structure (SMILES): COC(C)C(=O)O (stereo not drawn) [2‐MPA, 2‐Methoxypropionic acid]
- EC50 (2D HepaRG; 48 h): 81 mM
- EC50 (2D HepaRG; 168 h): 34 mM
- higher toxicity of metabolite compared to its solvent (EC50, 3D HepaRG) (3D HepaRG [1]): approximately fourfold; also recorded: approximately four times lower
- EC50 (3D HepaRG [1]; 48 h): 46 mM
- EC50 (3D HepaRG [1]; 168 h): 26 mM
- Permeability coefficient (BBB) (PeMPA) [3]: 100 ×10⁻⁶ cm/s
- Urinary excretion rate of 2‐MPA (KMPA) [4]: 0.09 h⁻¹

Structure (SMILES): CC(=O)Nc1ccc(O)cc1 [APAP, acetaminophen]
- albumin secretion (albumin concentration in medium) (3D HepaRG [5]): 1.78 ± 0.68 ng/mL

Structure (SMILES): COCCO [EGME, 2‐Methoxyethanol]
- expression of CYP2E1 (CYP2E1): not induced
- expression of ADH1C (ADH1C): not induced
- expression of ALDH2 (ALDH2): not induced
- logP [2]: −0.80
- calculated in vitro CLint (human hepatocytes [6]): 0.62 µL/min/mg
- V max (human hepatocytes [7]): 61.3 nmol/h/10^6 cells
- Kinetic constant EGME → EG (ethylene glycol) (CLmetPG) [8]: 5 mL/min/kg

Structure (SMILES): c1ccc(-c2ccc3nc(-c4ccccc4)cn3c2)cc1 [GA11, 2,6‐diphenylimidazo[1,2‐a]pyridine]
- 2‐MPA formation compared to control incubations ([9]; 10 μM GA11 (ALDH inhibitor)): significantly reduced

Structure (SMILES): COCC(C)O (stereo not drawn) [PGME, 1‐Methoxypropan‐2‐ol]
- EC50 (3D HepaRG [1]; 168 h): 96 mM
- expression of CYP2E1 (CYP2E1): not induced
- expression of ADH1C (ADH1C): not induced
- expression of ALDH2 (ALDH2): not induced
- logP [2]: −0.49 −0.49
- fu,b [10]: 0.540 ^c 0.540 ^c

Structure (SMILES): CCO [ethanol]
- expression of CYP2E1 (CYP2E1): not induced
- expression of ADH1C (ADH1C): not induced
- expression of ALDH2 (ALDH2): not induced

Structure (SMILES): Cc1cn[nH]c1 [fomepizole, 4‐methyl pyrazole]
- 2‐MPA formation compared to control incubations ([9]; 50 μM fomepizole (ADH inhibitor)): significantly reduced

Structure (SMILES): COC(C)CO (stereo not drawn) [β‐PGME, 2‐Methoxypropan‐1‐ol]
- EC50 (3D HepaRG [1]; 168 h): 86 mM
- CLint scaled [11]: 0.6 ± 0.09 mL/min/kg
- microsomal CLint [11]: 0.19 ± 0.03 µL/min/mg
- Predicted CL h ([12]; S9, calculated (Vmax/Km), well‐stirred liver model): 0.36 ± 0.05 mL/min/kg
- In vitro predicted hepatic organ clearance (CL h), CLmetMPA ([12]; S9, metabolite formation, calculated (V max/K m)): 0.36 mL/min/kg
- K m [12, 18]: 5.572 ± 2.171 mM
- V max [12, 18]: 1.04 ± 0.28 nmol/min/mg
- microsomal CLint at 700 μM ([13]; metabolite formation): 40.9 ± 5.19 µL/min/mg
- microsomal CLint at 700 μM ([13]; solvent loss): 3.8 ± 2.14 µL/min/mg
- CLint scaled at 700 μM ([13]; S9, metabolite formation): 127 ± 16.1 mL/min/kg
- CLint scaled at 700 μM ([13]; S9, solvent loss): 11.8 ± 6.67 mL/min/kg
- In vitro predicted hepatic organ clearance (CL h), CLmetMPA ([14]; S9, metabolite formation): 16.4 mL/min/kg
- Predicted CL h ([14]; S9, metabolite formation): 16.4 ± 0.47 mL/min/kg
- In vitro predicted hepatic organ clearance (CL h), CLmetMPA ([14]; S9, solvent loss): 5 mL/min/kg
- Predicted CL h ([14]; S9, solvent loss): 5.00 ± 2.52 mL/min/kg and 5.03 ± 2.52 mL/min/kg
- clearance ranking based on in vitro predicted CLh values ([14]; overall generated CLh values (S9 and 3D HepaRG), reported clearance rankings): low to medium clearance compound
- CLint scaled at 5 mM [15]: 28.2 ± 2.5 mL/min/kg
- hepatocyte CLint at 5 mM [15]: 9.34 ± 0.83 µL/min/1e6 cells
- microsomal CLint at 5 mM [15]: 9.62 ± 0.85 µL/min/mg
- In vitro predicted hepatic organ clearance (CL h), CLmetMPA (3D HepaRG [16]; measured): 9.07 mL/min/kg
- Predicted CL h (3D HepaRG [16]; well‐stirred liver model): 9.07 ± 0.44 mL/min/kg
- logP [2]: −0.49 −0.49
- fu,b [10]: 0.540 ^c 0.540 ^c
- excretion of conjugated β‐PGME [17]: 3%
- β‐PGME excreted as 2‐MPA ([17]; published rat studies): more than 60%
